# In ChEMBL document CHEMBL5131497, “Design, Synthesis, and Characterization of TNP-2198, a Dual-Targeted Rifamycin-Nitroimidazole Conjugate with Potent Activity against Microaerophilic and Anaerobic Bacterial Pathogens” (J Med Chem, 2022):
# Tests used:
# Helicobacter pylori [1] = assay: Antibacterial activity against Helicobacter pylori infected in C57/BL6 mouse assessed as bacterial load in stomach at 1 mg/kg administered twice daily via oral gavage starting from 7 days post inoculation and administered for 7 days in presence of 10 mg/kg clarithromycin and 20 mg/kg amoxicillin (reference value: 5.25 log10CFU); assay type: functional; details: time 7 day
# [2] = Drug distribution in Sprague-Dawley rat large intestine content measured at 12 hrs; assay type: ADME, tissue-based; details: read-out: Ct
# Procedure, shortened: (§1)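 Sprague–Dawley rats were dosed with TNP-2198. Concentrations were measured in plasma (ng/mL) and in tissues or contents (ng/g) at 0.5, 2, 6, 12 and 24 h after dosing. Values below the limit of quantification are reported as BLOQ.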
# [3] = Half life in Beagle dog at 5 mg/kg, iv; assay type: ADME, organism-based, Canis lupus familiaris; details: in vivo
# Procedure, shortened: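 Single-dose PK of TNP-2198 was run in C57BL/6 mice (IV 5 mg/kg; PO 20 mg/kg) and beagle dogs (IV 5 mg/kg; PO 25 mg/kg). Terminal half-life (h) was derived from plasma profiles, together with Tmax, Vdss, CL, AUC and oral bioavailability.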
# Syrian golden hamster = assay: Antibacterial activity against Clostridioides difficile UNT-103-1 infected in Syrian hamster assessed as survival at 15 to 45 mg/kg, po administered once a daily for 5 days after 18 hrs post 10 mg/kg clindamycin treatment and measured upto 21 days; assay type: functional, Mesocricetus auratus; details: dose 15-45 mg/kg, time <= 21 day
# Procedure, shortened: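 Male Golden Syrian hamsters (80-90 g), housed singly, were gavaged with C. difficile UNT103-1 grown in sporulation medium broth and diluted to OD600 1 in prereduced broth. […] From 18 h later, drug or vehicle was given by oral gavage once daily for 5 days. Survival was recorded through day 21.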
# [4] = Drug distribution in Sprague-Dawley rat ascites fluid measured at 6 hrs; assay type: ADME, tissue-based, Ascitic fluid; details: read-out: Ct; procedure, shortened: as §1
# [5] = Drug distribution in Sprague-Dawley rat brain measured at 2 hrs; assay type: ADME, tissue-based; details: read-out: Ct; procedure, shortened: as §1
# [6] = Drug distribution in Sprague-Dawley rat ascites fluid measured at 2 hrs; assay type: ADME, tissue-based, Ascitic fluid; details: read-out: Ct; procedure, shortened: as §1
# [7] = Drug distribution in Sprague-Dawley rat large intestine tissue measured at 6 hrs; assay type: ADME, tissue-based; details: read-out: Ct; procedure, shortened: as §1
# Clostridioides difficile [8] = assay: Resistance development in Clostridioides difficile MMX 4381 assessed as spontaneous resistance frequency using at 1.23 x 10^9 CFU inoculum at 4 ug/ml; assay type: functional; details: dose 4 µg/ml
# Helicobacter pylori [9] = assay: Antibacterial activity against rifampicin-resistant Helicobacter pylori CB1903 harboring rpoBD530V mutant measured after 5 days by agar dilution method; assay type: functional; details: CB1903, 120 h, time 5 day
# Procedure, shortened: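 Agar dilution per CLSI. Wild-type ATCC 700392 (CB1531) and its derivatives carry defined resistance determinants. Drugs, alone or in 1:1 molar mixtures, were diluted 2-fold from 100× stocks into Mueller–Hinton agar with aged (≥2 weeks) sheep blood (5% v/v). MIC read after 5 days at 35 °C under microaerobic conditions from a campylobacter gas-generating system.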
# [10] = Drug distribution in Sprague-Dawley rat vaginal tissue measured at 6 hrs; assay type: ADME, tissue-based, Vagina; details: female, read-out: Ct; procedure, shortened: as §1
# Actinomyces naeslundii = assay: Antibacterial activity against Actinomyces naeslundii ATCC 1210; assay type: functional
# Clostridioides difficile [11] = assay: Antibacterial activity against fluoroquinolone-resistant Clostridioides difficile CB1939 measured after 3 days; assay type: functional; details: CB1939, 72 h, time 3 day
# [12] = Drug distribution in Sprague-Dawley rat plasma measured at 0.5 hrs; assay type: ADME, cell-free; procedure, shortened: as §1
# Fusobacterium nucleatum = assay: Antibacterial activity against Fusobacterium nucleatum ATCC 10953; assay type: functional
# [13] = Drug distribution in Sprague-Dawley rat ascites fluid measured at 24 hrs; assay type: ADME, tissue-based, Ascitic fluid; details: in vivo, BLD = below limit of detection; procedure, shortened: as §1
# Gardnerella vaginalis [14] = assay: Antibacterial activity against Gardnerella vaginalis clinical isolate USA; assay type: functional
# [15] = Drug distribution in Sprague-Dawley rat vaginal tissue measured at 24 hrs; assay type: ADME, tissue-based, Vagina; details: in vivo, BLD = below limit of detection; procedure, shortened: as §1
# Clostridioides difficile [16] = assay: Antibacterial activity against Clostridioides difficile BAA 1382; assay type: functional
# Bacteroides ovatus = assay: Antibacterial activity against metronidazole-resistant Bacteroides ovatus MMX 3504; assay type: functional
# Staphylococcus aureus = assay: Antibacterial activity against Staphylococcus aureus ATCC 29213; assay type: functional
# [17] = Tmax in C57BL/6 mouse at 20 mg/kg, po; assay type: ADME, organism-based; details: in vivo
# [18] = Drug distribution in Sprague-Dawley rat plasma measured at 6 hrs; assay type: ADME, cell-free; procedure, shortened: as §1
# [19] = Tmax in Beagle dog at 25 mg/kg, po; assay type: ADME, organism-based, Canis lupus familiaris; details: in vivo
# [20] = Drug distribution in Sprague-Dawley rat gums measured at 0.5 hrs; assay type: ADME, tissue-based, Gingiva; details: read-out: Ct; procedure, shortened: as §1
# [21] = Drug distribution in Sprague-Dawley rat ascites fluid measured at 12 hrs; assay type: ADME, tissue-based, Ascitic fluid; details: read-out: Ct; procedure, shortened: as §1
# [22] = system: Porphyromonas asaccharolytica; assay: Antibacterial activity against metronidazole-resistant Prevotella asaccharolytica MMX 3552; assay type: functional
# [23] = Drug distribution in Sprague-Dawley rat plasma measured at 2 hrs; assay type: ADME, cell-free; procedure, shortened: as §1
# [24] = Drug distribution in Sprague-Dawley rat vaginal tissue measured at 0.5 hrs; assay type: ADME, tissue-based, Vagina; details: female, read-out: Ct; procedure, shortened: as §1
# Gardnerella vaginalis [25] = assay: Resistance development in Gardnerella vaginalis MMX 5973 assessed as mutation prevention concentration using at 4.50 x 10^8 CFU inoculum; assay type: functional; details: dose 0.5 µg/ml
# [26] = Drug distribution in Sprague-Dawley rat stomach tissue measured at 24 hrs; assay type: ADME, tissue-based; details: read-out: Ct; procedure, shortened: as §1
# Helicobacter pylori [27] = assay: Resistance development in Helicobacter pylori MMX 3719 assessed as spontaneous resistance frequency using at 1.90 x 10^8 CFU inoculum at 1 ug/ml; assay type: functional; details: dose 1 µg/ml
# Procedure, shortened: (§2)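 H. pylori MMX 3719 exposed to 0.5, 1, 2 and 4 µg/mL drug with an inoculum of 1.90×10^8 CFU at each level. Two independent tests were run, and resistant colonies were counted and averaged. A spontaneous resistance frequency was reported for each concentration, and the MPC was taken across the concentrations tested.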
# Clostridioides difficile [28] = assay: Resistance development in Clostridioides difficile MMX 4381 assessed as spontaneous resistance frequency using at 1.23 x 10^9 CFU inoculum at 0.5 ug/ml; assay type: functional; details: dose 0.5 µg/ml
# Helicobacter pylori [29] = assay: Resistance development in Helicobacter pylori MMX 3719 assessed as mutation prevention concentration using at 1.90 x 10^8 CFU inoculum; assay type: functional; details: dose 0.5 µg/ml; procedure, shortened: as §2
# [30] = Drug distribution in Sprague-Dawley rat large intestine content measured at 0.5 hrs; assay type: ADME, tissue-based; details: read-out: Ct; procedure, shortened: as §1
# [31] = Drug distribution in Sprague-Dawley rat brain measured at 24 hrs; assay type: ADME, tissue-based; details: in vivo, BLD = below limit of detection; procedure, shortened: as §1
# Clostridioides difficile [32] = assay: Antibacterial activity against Clostridioides difficile clinical isolate China; assay type: functional
# Clostridioides difficile [33] = assay: Antibacterial activity against Clostridioides difficile ATCC 9689; assay type: functional
# [34] = Drug distribution in Sprague-Dawley rat gums measured at 12 hrs; assay type: ADME, tissue-based, Gingiva; details: read-out: Ct; procedure, shortened: as §1
# [35] = Half life in C57BL/6 mouse at 5 mg/kg, iv; assay type: ADME, organism-based; details: in vivo
# Helicobacter pylori [36] = assay: Antibacterial activity against Helicobacter pylori clinical isolate China; assay type: functional
# [37] = Drug distribution in Sprague-Dawley rat ascites fluid measured at 0.5 hrs; assay type: ADME, tissue-based, Ascitic fluid; details: read-out: Ct; procedure, shortened: as §1
# Gardnerella vaginalis [38] = assay: Resistance development in Gardnerella vaginalis MMX 5973 assessed as spontaneous resistance frequency using at 4.50 x 10^8 CFU inoculum at 1 ug/ml; assay type: functional; details: dose 1 µg/ml
# Procedure, shortened: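 Resistant colonies were counted at each drug concentration in two separate tests (test 1, test 2) and averaged. The spontaneous resistance frequency was taken from the mean colony count relative to the inoculum plated. Drug levels tested were 0.5, 1, 2 and 4 µg/mL, and a mutation prevention concentration (MPC) was also reported.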
# [39] = Drug distribution in Sprague-Dawley rat large intestine content measured at 6 hrs; assay type: ADME, tissue-based; details: read-out: Ct; procedure, shortened: as §1
# [40] = Oral bioavailability in C57BL/6 mouse at 20 mg/kg; assay type: ADME, organism-based; details: in vivo
compound,measurement,setting,value
CO[C@H]1/C=C/O[C@@]2(C)Oc3c(C)c(O)c4c(c3C2=O)C2=NC3(CCN(CCn5c([N+](=O)[O-])cnc5C)CC3)NC2=C(NC(=O)/C(C)=C\C=C\[C@H](C)[C@H](O)[C@@H](C)[C@@H](O)[C@@H](C)[C@H](OC(C)=O)[C@@H]1C)C4=O [RIFASUTENIZOL],Activity,Helicobacter pylori [1],1.7 log10CFU
same,concentration at 12 h,[2],2980 ng/g
same,half-life,[3],3.9 h
same,Activity,Syrian golden hamster,100%
same,concentration at 6 h,[4],3480 ng/g
same,concentration at 2 h,[5],392 ng/g
same,concentration at 2 h,[6],5270 ng/g
same,concentration at 6 h,[7],3660 ng/g
same,Activity,Clostridioides difficile [8],<8 10^-9No_unit
same,MIC,Helicobacter pylori [9],0.125 µg/mL
same,concentration at 6 h,[10],2590 ng/g
same,MIC,Actinomyces naeslundii,0.001 µg/mL
same,MIC,Clostridioides difficile [11],≤ 0.002 µg/mL
same,concentration at 0.5 h,[12],1700 ng/mL
same,MIC,Fusobacterium nucleatum,0.12 µg/mL
same,Ct,[13],Bld
same,MIC,Gardnerella vaginalis [14],≤ 0.004 µg/mL
same,MIC90,Gardnerella vaginalis [14],0.06 µg/mL
same,Ct,[15],Bld
same,MIC,Clostridioides difficile [16],0.00025 µg/mL
same,MIC,Bacteroides ovatus,0.12 µg/mL
same,MIC,Staphylococcus aureus,0.015 µg/mL
same,Tmax,[17],0.5 h
same,concentration at 6 h,[18],1440 ng/mL
same,Tmax,[19],1.2 h
same,concentration at 0.5 h,[20],3470 ng/g
same,concentration at 12 h,[21],84.5 ng/g
same,MIC,[22],0.008 µg/mL
same,concentration at 2 h,[23],2640 ng/mL
same,concentration at 0.5 h,[24],2800 ng/g
same,Activity,Gardnerella vaginalis [25],<=0.5 ug ml-1
same,concentration at 24 h,[26],14.4 ng/g
same,Activity,Helicobacter pylori [27],<5 10^-9No_unit
same,Activity,Clostridioides difficile [28],8 10^-9No_unit
same,Activity,Helicobacter pylori [29],<=0.5 ug ml-1
same,concentration at 0.5 h,[30],1480 ng/g
same,Ct,[31],Bld
same,MIC,Clostridioides difficile [32],≤ 0.06 µg/mL
same,MIC90,Clostridioides difficile [32],1 µg/mL
same,MIC,Clostridioides difficile [33],0.0002 µg/mL
same,concentration at 12 h,[34],115 ng/g
same,half-life,[35],0.8 h
same,MIC,Helicobacter pylori [36],≤ 0.002 µg/mL
same,concentration at 0.5 h,[37],2620 ng/g
same,Activity,Gardnerella vaginalis [38],<2 10^-9No_unit
same,concentration at 6 h,[39],84300 ng/g
same,bioavailability,[40],20%
